Source: ChEMBL document CHEMBL4680221, “Discovery of pyrazole derivatives as cellular active inhibitors of histone lysine specific demethylase 5B (KDM5B/JARID1B)” (Eur J Med Chem, 2020)
Active and inactive are the calls of the source. The calls are words filed in the database; no cut-off is given here.

Assays:
[1] = target: T1, Lysine-specific demethylase 5B (Homo sapiens, UniProt Q9UGL1); test: Inhibition of recombinant human N-terminal FLAG-tagged KDM5B expressed in Sf9 insect cells using biotin-H3K4me as substrate by ALPHA
Procedure, shortened: (§1)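 ALPHA demethylase assay. Recombinant KDM5B (4 nM) was preincubated with compound, then biotin-H3K4me3 peptide (64 nM) was added. Buffer: 10 μM α-KG, 100 μM ascorbate, 50 μM (NH4)2Fe(SO4)2, 50 mM HEPES pH 7.5, 0.01% Tween 20, 0.1% BSA. Read-out used streptavidin donor and H3K4me1-2 antibody acceptor beads. Data were normalized to blank control and IC50 fitted.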

[2] = target: T1, Lysine-specific demethylase 5B; test: Inhibition of recombinant human N-terminal FLAG-tagged KDM5B expressed in Sf9 insect cells at 10 uM using biotin-H3K4me as substrate by ALPHA relative to control; procedure, shortened: as §1
[3] = target: T1, Lysine-specific demethylase 5B; test: Inhibition of KDM5B in human MKN-45 cells assessed as protein stabilization at 0.5 to 30 uM measured after 1 hr by cellular thermal shift assay; format: cell-based; details: dose 0.5-30 µM
Procedure, shortened: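 MKN45 cells (5×10^5) were treated with compound or DMSO for 1 h, washed in PBS and resuspended in PBS with protease inhibitors. Cells were heated at 46 °C for 3 min, then freeze-thawed three times in liquid nitrogen. KDM5B in the supernatant was measured by western blot with GAPDH control. Repeated three times.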

[4] = target: T1, Lysine-specific demethylase 5B; test: Inhibition of KDM5B in human MKN-45 cells assessed as increase in H3K4me2 accumulation at 20 uM measured after 5 days by Hoechst 33342 staining based immunofluorescence assay; format: cell-based; details: time 5.0 day
Procedure, shortened: (§2)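 MKN45 cells were seeded and left 24 h, then treated for 5 days. Cells were fixed in 4% paraformaldehyde, permeabilised with 0.1% Triton X-100 for 20 min and blocked with 5% BSA for 1 h. H3K4me2 or H3K4me3 primary antibody was applied at 4°C overnight, followed by Alexa Fluor 488 secondary and Hoechst 33342 (5 µg/mL) nuclear stain. Signal was quantified by high content imaging; three independent experiments.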

[5] = target: T1, Lysine-specific demethylase 5B; test: Inhibition of KDM5B in human MKN-45 cells assessed as increase in H3K4me3 accumulation at 20 uM measured after 5 days by Hoechst 33342 staining based immunofluorescence assay; format: cell-based; details: time 5.0 day; procedure, shortened: as §2
[6] = target: T1, Lysine-specific demethylase 5B; test: Inhibition of KDM5B in human MKN-45 cells assessed as increase in H3K4me2 accumulation at 20 uM measured after 5 days by Western blot analysis; format: cell-based; details: time 5.0 day
Procedure, shortened: (§3)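 MKN45 cells were treated for 5 days and lysed in RIPA buffer. About 30 µg protein was run on 10% SDS-PAGE and transferred to 0.2 µm nitrocellulose, then blocked with 5% milk in PBS for 2 h. Blots were probed for histone methylation marks with histone 3 as loading control and detected by ECL.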

[7] = target: T1, Lysine-specific demethylase 5B; test: Inhibition of KDM5B in human MKN-45 cells assessed as increase in H3K4me3 accumulation at 20 uM measured after 5 days by Western blot analysis; format: cell-based; details: time 5.0 day; procedure, shortened: as §3
[8] = target: T1, Lysine-specific demethylase 5B; test: Inhibition of KDM5B in human MKN-45 cells assessed as increase in H3K4me1 accumulation at 20 uM measured after 5 days by Western blot analysis; format: cell-based; details: time 5.0 day; procedure, shortened: as §3
MKN-45 [9] = test: Inhibition of KDM4 in human MKN-45 cells assessed as increase in H3K9me2 accumulation at 20 uM measured after 5 days by Western blot analysis; format: cell-based; details: time 5.0 day; procedure, shortened: as §3
MKN-45 [10] = test: Inhibition of KDM4 in human MKN-45 cells assessed as increase in H3K9me3 accumulation at 20 uM measured after 5 days by Western blot analysis; format: cell-based; details: time 5.0 day; procedure, shortened: as §3
MKN-45 [11] = test: Inhibition of KDM6 in human MKN-45 cells assessed as increase in H3K27me2 accumulation at 20 uM measured after 5 days by Western blot analysis; format: cell-based; details: time 5.0 day; procedure, shortened: as §3
MKN-45 [12] = test: Antiproliferative activity against human MKN-45 cells assessed as reduction in cell proliferation measured after 4 days by MTS assay relative to control; format: functional; parameters: scale not given: the % may be the effect or the level left; details: time 4 day
Procedure, shortened: (§4)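 MKN45 cells were seeded at 3×10^3 cells per well and treated for 4 or 6 days, as indicated. Proliferation was read by MTS assay and IC50 derived. Three independent experiments, mean ± SD.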

MKN-45 [13] = test: Antiproliferative activity against human MKN-45 cells assessed as reduction in cell proliferation measured after 6 days by MTS assay relative to control; format: functional; parameters: scale not given: the % may be the effect or the level left; details: time 6 day; procedure, shortened: as §4
MKN-45 [14] = test: Antimigratory activity in human MKN-45 cells at 20 uM measured up to 48 hrs by wound healing assay; format: functional, cell-based; details: time hrs <=48
Procedure, shortened: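 MKN45 cells were grown to confluence in 24 h, then scratched with a pipette tip and washed with PBS. Medium was changed to fresh medium with 2% FBS plus compound. The wound was photographed by microscope at 0, 6, 12, 24 and 48 h. Three independent experiments.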

MKN-45 [15] = test: Antimigratory activity in human MKN-45 cells at 20 uM measured after 24 hrs by transwell assay; format: functional, cell-based
MKN-45 [16] = test: Antiproliferative activity against human MKN-45 cells assessed as reduction in cell proliferation measured after 4 days by MTS assay; format: functional, cell-based; details: MKN-45, 96 h; procedure, shortened: as §4
MKN-45 [17] = test: Antiproliferative activity against human MKN-45 cells assessed as reduction in cell proliferation measured after 6 days by MTS assay; format: functional, cell-based; details: MKN-45, 144 h; procedure, shortened: as §4
[18] = Cytotoxicity against human GES1 cells assessed as reduction in cell proliferation at 100 uM by MTS assay relative to control; format: cell-based; details: read-out: Activity
Procedure, shortened: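 Normal human gastric epithelial GES-1 cells, seeded at 3×10^3 cells per well and exposed to 100 μM. Antiproliferation rate was read by MTS assay.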

T1 sequence (Q9UGL1 whole entry): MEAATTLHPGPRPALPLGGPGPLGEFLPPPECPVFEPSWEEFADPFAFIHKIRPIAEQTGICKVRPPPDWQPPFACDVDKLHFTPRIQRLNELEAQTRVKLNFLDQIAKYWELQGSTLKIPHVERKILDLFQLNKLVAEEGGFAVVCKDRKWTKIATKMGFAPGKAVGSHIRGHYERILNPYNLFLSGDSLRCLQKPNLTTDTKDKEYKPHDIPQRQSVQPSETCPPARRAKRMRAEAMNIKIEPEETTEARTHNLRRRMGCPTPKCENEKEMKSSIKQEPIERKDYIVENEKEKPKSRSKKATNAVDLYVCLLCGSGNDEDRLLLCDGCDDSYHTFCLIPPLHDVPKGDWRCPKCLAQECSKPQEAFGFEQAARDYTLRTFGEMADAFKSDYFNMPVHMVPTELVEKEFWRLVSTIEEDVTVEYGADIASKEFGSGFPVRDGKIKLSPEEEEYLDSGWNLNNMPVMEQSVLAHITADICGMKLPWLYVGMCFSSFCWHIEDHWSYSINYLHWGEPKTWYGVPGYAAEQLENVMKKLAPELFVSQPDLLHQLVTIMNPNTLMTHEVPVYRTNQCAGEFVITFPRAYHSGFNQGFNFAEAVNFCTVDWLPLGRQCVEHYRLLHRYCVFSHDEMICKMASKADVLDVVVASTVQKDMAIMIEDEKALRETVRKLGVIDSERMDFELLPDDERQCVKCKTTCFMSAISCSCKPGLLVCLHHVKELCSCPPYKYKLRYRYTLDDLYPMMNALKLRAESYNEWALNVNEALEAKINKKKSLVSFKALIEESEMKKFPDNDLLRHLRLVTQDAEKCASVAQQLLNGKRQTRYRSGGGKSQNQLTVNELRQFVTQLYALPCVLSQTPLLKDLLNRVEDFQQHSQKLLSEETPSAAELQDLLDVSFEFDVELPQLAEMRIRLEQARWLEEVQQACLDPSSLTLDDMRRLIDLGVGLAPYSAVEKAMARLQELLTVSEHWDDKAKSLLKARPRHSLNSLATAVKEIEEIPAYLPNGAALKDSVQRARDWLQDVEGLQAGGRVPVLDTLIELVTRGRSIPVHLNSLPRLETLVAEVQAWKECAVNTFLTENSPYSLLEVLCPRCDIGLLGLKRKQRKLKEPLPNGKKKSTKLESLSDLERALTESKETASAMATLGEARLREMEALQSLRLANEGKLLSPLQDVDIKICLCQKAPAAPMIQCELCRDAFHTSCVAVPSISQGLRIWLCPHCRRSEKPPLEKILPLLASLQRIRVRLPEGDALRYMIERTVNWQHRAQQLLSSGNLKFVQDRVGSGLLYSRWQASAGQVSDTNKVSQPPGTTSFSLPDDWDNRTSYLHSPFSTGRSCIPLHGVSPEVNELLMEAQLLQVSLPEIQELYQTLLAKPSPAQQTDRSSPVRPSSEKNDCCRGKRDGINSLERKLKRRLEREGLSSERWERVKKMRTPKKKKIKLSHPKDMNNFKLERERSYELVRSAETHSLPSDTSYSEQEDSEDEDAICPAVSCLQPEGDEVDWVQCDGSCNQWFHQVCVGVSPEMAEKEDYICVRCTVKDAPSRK

`Cc1n[nH]cc1C(=O)NCCN1CCOCC1` gave an IC50 [1] greater than 10000 nM and an inhibition [2] of 21.5%.
For `Cc1ccc(-n2cc(C(=O)NCCN3CCOCC3)c(-c3ccccc3)n2)cc1`, the IC50 [1] was 851 nM and the inhibition [2] was 66.8%.
Work on `Cc1ccc(-n2nc(-c3ccccc3)nc2C(=O)NCC(C)(C)N2CCOCC2)cc1` yielded an IC50 [1] greater than 10000 nM and an inhibition [2] of 28.9%.
With `COc1ccc(-n2cc(C(=O)N3CCN(CCN4CCCC4)CC3)c(-c3ccccc3)n2)cc1` the IC50 [1] was greater than 10000 nM and the inhibition [2] was 17.2%.
For `Cc1ccccc1-n1cc(C(=O)NCCN2CCOCC2)c(-c2ccccc2)n1`, the IC50 [1] was greater than 10000 nM and the inhibition [2] was -7.78%.
In the case of `COc1ccc(-n2cc(C(=O)NCCN3CCOCC3)c(-c3ccccc3)n2)cc1`, the IC50 [1] is reported as 108 nM and the inhibition [2] is reported as 93%.
In the case of `CCc1ccc(-c2nn(-c3ccccc3)cc2C(=O)NCCN2CCOCC2)cc1`, the IC50 [1] is reported as 1350 nM and the inhibition [2] is reported as 45.3%.
In the case of `COc1ccc(-n2nc(-c3ccccc3)nc2C(=O)NCC(C)(C)N2CCOCC2)cc1`, the IC50 [1] is reported as greater than 10000 nM, the inhibition [2] is reported as 28% and the inhibition [3] is reported as “inactive”. The inhibition [4] was “inactive”, the inhibition [5] was “inactive” and the inhibition [6] was “inactive”. The inhibition [7] was “inactive”, the inhibition [8] was “inactive” and the inhibition (MKN-45 [9]) was “inactive”. The inhibition (MKN-45 [10]) was “inactive”, the inhibition (MKN-45 [11]) was “inactive” and the Activity (MKN-45 [12]) was 10.32%. For the same molecule, the Activity (MKN-45 [13]) was 13.24%, the Activity (MKN-45 [14]) was “inactive” and the Activity (MKN-45 [15]) was “inactive”.
Molecule `COc1ccccc1-n1cc(C(=O)NCC(C)(C)N2CCOCC2)c(-c2ccccc2)n1` has an IC50 [1] of 93.2 nM and an inhibition [2] of 92.3%.
With `CC(C)(CNC(=O)c1cn(-c2ccc(Cl)cc2)nc1-c1ccccc1)N1CCOCC1` the IC50 [1] was 541 nM and the inhibition [2] was 62%.
Molecule `O=C(NCCN1CCOCC1)c1cn(-c2ccccc2)nc1-c1ccc(Cl)cc1` has an IC50 [1] of 572 nM and an inhibition [2] of 72%.
`O=C(NCCN1CCOCC1)c1cncc(-c2ccccc2)c1` showed an IC50 [1] greater than 10000 nM and an inhibition [2] of 42.5%.
Molecule `Cc1ccc(-c2nn(-c3ccc(C)cc3)cc2C(=O)N2CCN(CCN3CCCC3)CC2)cc1` has an IC50 [1] of 851 nM and an inhibition [2] of 76.5%.
With `Cc1ccc(-n2cc(C(=O)N3CCN(CCN4CCCC4)CC3)c(-c3ccccc3)n2)cc1` the IC50 [1] was 73 nM and the inhibition [2] was 94.2%.
Work on `COC(=O)CCNC(=O)c1cn(-c2ccc(C)cc2)nc1-c1ccccc1` yielded an IC50 [1] of 251 nM and an inhibition [2] of 82.1%.
With `CC(C)c1c(-c2ccccc2)[nH]c2c(C#N)cnn2c1=O` the IC50 [1] was 10.5 nM, the IC50 (MKN-45 [16]) was 30300 nM and the IC50 (MKN-45 [17]) was 23800 nM. For the same molecule, the inhibition at 100 µM [18] was less than 10%, the Activity (MKN-45 [14]) was “Active” and the Activity (MKN-45 [15]) was “Active”.
`Cc1ccc(NC(=O)c2cn(-c3ccc(C)cc3)nc2-c2ccccc2)cc1` showed an IC50 [1] of 323 nM and an inhibition [2] of 79.5%.
With `Cc1cccc(-n2cc(C(=O)NCCN3CCOCC3)c(-c3ccccc3)n2)c1` the IC50 [1] was greater than 10000 nM and the inhibition [2] was 20.9%.
`Cc1cncc(C(=O)NCCN2CCOCC2)c1` showed an IC50 [1] greater than 10000 nM and an inhibition [2] of 33.6%.
For `O=C(NCCN1CCOCC1)c1c[nH]nc1-c1ccccc1`, the IC50 [1] was 5390 nM and the inhibition [2] was 75.7%.
For `COc1ccc(-c2nn(-c3ccccc3)cc2C(=O)NCCN2CCOCC2)cc1`, the IC50 [1] was 238 nM and the inhibition [2] was 82.3%.
Work on `O=C(NCCN1CCOCC1)c1cn(-c2ccccc2)nc1-c1ccncc1` yielded an IC50 [1] of 237 nM and an inhibition [2] of 81.3%.
For `CC(C)(CNC(=O)c1cn(-c2ccccc2)nc1-c1ccccc1)N1CCN(c2ccccc2)CC1`, the IC50 [1] was 200 nM and the inhibition [2] was 92.3%.
For `Cc1ccccc1-c1nn(-c2ccccc2)cc1C(=O)NCCN1CCOCC1`, the IC50 [1] was greater than 10000 nM and the inhibition [2] was 9.25%.
In the case of `O=C(NCCN1CCOCC1)c1cn(-c2ccccc2)nc1-c1cccs1`, the IC50 [1] is reported as 335 nM and the inhibition [2] is reported as 75.4%.
With `C#CCNC(=O)c1cn(-c2ccccc2)nc1-c1ccccc1` the IC50 [1] was 348 nM and the inhibition [2] was 84.6%.
Work on `CC(C)c1ccc(-n2cc(C(=O)NCCN3CCOCC3)c(-c3ccccc3)n2)cc1` yielded an IC50 [1] greater than 10000 nM and an inhibition [2] of 14.8%.
`O=C(NCCN1CCOCC1)c1cn(-c2ccccc2)nc1-c1ccccc1` gave an IC50 [1] of 310 nM and an inhibition [2] of 76.4%.
For `O=C(NCCN1CCOCC1)c1cn(-c2ccc(Cl)cc2)nc1-c1ccccc1`, the IC50 [1] was greater than 10000 nM and the inhibition [2] was 8.69%.
`CC(C)N(CCNC(=O)c1cn(-c2ccccc2)nc1-c1ccccc1)C(C)C` gave an IC50 [1] of 2240 nM and an inhibition [2] of 67%.
For `O=C(NCC1(N2CCOCC2)CCCCC1)c1cn(-c2ccccc2)nc1-c1ccccc1`, the IC50 [1] was greater than 10000 nM and the inhibition [2] was -1.95%.
`O=C(c1cn(-c2ccccc2)nc1-c1ccccc1)N1CCN(CCN2CCCC2)CC1` showed an IC50 [1] of 232 nM and an inhibition [2] of 86.6%.
With `Cc1ccc(-n2cc(C(=O)NCC(C)(C)N3CCOCC3)c(-c3ccccc3)n2)cc1` the IC50 [1] was 191 nM and the inhibition [2] was 82.4%.
`CCc1ccc(-n2cc(C(=O)NCCN3CCOCC3)c(-c3ccccc3)n2)cc1` showed an IC50 [1] greater than 10000 nM and an inhibition [2] of 20%.
In the case of `CC(C)c1ccc(-c2nn(-c3ccccc3)cc2C(=O)NCCN2CCOCC2)cc1`, the IC50 [1] is reported as greater than 10000 nM and the inhibition [2] is reported as -5.81%.
